According to ChEMBL document CHEMBL1144887, “Indanylidenes. 1. Design and synthesis of (E)-2-(4,6-difluoro-1-indanylidene)acetamide, a potent, centrally acting muscle relaxant with antiinflammatory and analgesic activity” (J Med Chem, 2003):

What was measured:
Mus musculus [1] = test: (§1) Percent effect profile muscle relaxation at 100 mg/kg by intraperitoneal administration in mouse using Straub-tail (ST) assay; assay type: functional; conditions: ip
In short: (§2)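 Mouse morphine-induced Straub tail assay, scoring inhibition of sacro-coccygeus dorsalis contraction. Single ip dose of 100 mg/kg; percent effect reported. Compounds above 50% inhibition were then tested orally.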

Rattus norvegicus [2] = test: Antiinflammatory activity in edema by Carrageenan pleurisy assay by oral administration; assay type: functional
In short: (§3)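 Rat carrageenan pleurisy, 3 h. Compounds given orally, with separate read-outs for pleural cell counts and edema. ED50 reported in mg/kg po. Each compound tested two or three times; average variation approximately 10%.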

Mus musculus [3] = test: Sedation caused by oral administration was estimated using rotarod (RR) assay.; assay type: functional
In short: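 Mouse rotorod test for sedation, oral dosing, generally at a minimum of three doses with N = 6 animals per dose group.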

Rattus norvegicus [4] = test: Effective dose required for analgesic activity by trypsin-induced hyperalgesia assay at 20 mg/kg by oral administration in rats; assay type: functional
In short: (§4)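 Rat trypsin-induced hyperalgesia (mild analgesia) with oral dosing. ED50 reported in mg/kg po. Each compound tested two or three times; average variation approximately 5%.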

Mus musculus [5] = species: Mus musculus; test: Ratio of rotarod to Straub-tail activity, which indicates the dose exhibiting muscle relaxant activity versus that producing sedation.; assay type: functional
In short: (§5)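 Ratio of rotorod ED50 (po) to Straub tail ED50 (po), both measured in mice with oral dosing. Indicates separation between the muscle-relaxant dose and the sedating dose.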

Rattus norvegicus [6] = test: Antiinflammatory activity in cells using Carrageenan pleurisy assay by oral administration; assay type: functional; in short: as §3
Rattus norvegicus [7] = test: Percent inhibition for analgesic activity by trypsin-induced hyperalgesia assay at 20 mg/kg by oral administration in rats; assay type: functional
In short: (§6)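 Rat trypsin-induced hyperalgesia (mild analgesia). Percent inhibition at a single oral dose of 20 mg/kg. Each compound tested two or three times; average variation approximately 5%.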

Mus musculus [8] = test: Effective dose required for muscle relaxation by oral administration in mouse using Straub-tail (ST) assay.; assay type: functional
In short: (§7)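 Mouse morphine-induced Straub tail assay, scoring inhibition of sacro-coccygeus dorsalis contraction. Dosed ip or po, generally at a minimum of three doses with N = 6 animals per dose group.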

Mus musculus [9] = test: as §1; assay type: functional; conditions: ip; in short: as §2; remark: listed apart in the source
Rattus norvegicus [10] = test: Antiinflammatory activity in cells by Carrageenan pleurisy assay by oral administration at 20 mg/kg.; assay type: functional
In short: (§8)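 Rat carrageenan pleurisy, 3 h. Single oral dose of 20 mg/kg, with separate read-outs for pleural cell counts and edema as percent inhibition. Each compound tested two or three times; average variation approximately 10%.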

Mus musculus [11] = test: Effective dose required for muscle relaxation by intraperitoneal administration in mouse using Straub-tail (ST) assay; assay type: functional; conditions: for ED50: ip; in short: as §7
Rattus norvegicus [12] = test: Percent inhibition for analgesic activity by trypsin-induced hyperalgesia assay at 20 mg/kg by oral administration in rats.; assay type: functional; in short: as §6
Rattus norvegicus [13] = test: Antiinflammatory activity in edema by Carrageenan pleurisy assay by oral administration at 20 mg/kg.; assay type: functional; in short: as §8
Mus musculus [14] = species: Mus musculus; test: Ratio of rotarod to straub tail activity, which indicates the dose exhibiting muscle relaxant activity versus that producing sedation; assay type: functional; in short: as §5
Mus musculus [15] = test: Evaluated for sedation in mice by loss of righting reflex up to a dose of 200 mg/kg by oral administration; No loss of righting reflex; assay type: functional, organism-based; set-up: dose 200 mg/kg
Rattus norvegicus [16] = test: Effective dose required for muscle relaxation after oral administration in Lewis rats by pull-up test
Rattus norvegicus [17] = test: Effective dose required to produce analgesic activity in the trypsin hyperalgesia assay by oral administration
[18] = Effective dose required to produce analgesic activity in the phalanges algesia assay by oral administration; assay type: functional
[19] = Effective dose required to produce analgesic activity in the adjuvant arthritis hyperalgesia assay by oral administration; assay type: functional
Rattus norvegicus [20] = test: Effective dose required for muscle relaxation after oral administration in Wistar rats by pull-up test
Rattus norvegicus [21] = test: Antiinflammatory activity in cells by Carrageenan pleurisy assay by oral administration; assay type: functional; in short: as §3
[22] = molecular target: T1, Amine oxidase [flavin-containing] B (Homo sapiens, UniProt P27338); test: Inhibitory concentration against Monoamine oxidase B (MAO-B)
T1 sequence (P27338 whole entry): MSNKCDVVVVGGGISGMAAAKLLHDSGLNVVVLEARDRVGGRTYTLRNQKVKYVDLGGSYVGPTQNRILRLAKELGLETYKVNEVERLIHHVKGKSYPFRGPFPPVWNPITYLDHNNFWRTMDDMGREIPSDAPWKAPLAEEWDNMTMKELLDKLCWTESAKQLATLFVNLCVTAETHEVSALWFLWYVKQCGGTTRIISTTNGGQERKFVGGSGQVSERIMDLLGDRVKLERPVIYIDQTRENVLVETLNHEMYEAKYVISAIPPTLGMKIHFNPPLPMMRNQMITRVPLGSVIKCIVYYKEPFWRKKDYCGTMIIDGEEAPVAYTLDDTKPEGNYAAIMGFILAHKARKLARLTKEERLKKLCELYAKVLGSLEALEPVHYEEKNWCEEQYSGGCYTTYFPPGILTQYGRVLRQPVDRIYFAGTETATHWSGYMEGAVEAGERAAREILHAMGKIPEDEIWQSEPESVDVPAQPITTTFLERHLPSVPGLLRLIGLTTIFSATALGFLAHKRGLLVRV

[23] = molecular target: T2, Amine oxidase [flavin-containing] A (Homo sapiens, UniProt P21397); test: Inhibitory concentration against Monoamine oxidase A (MAO-A)
T2 sequence (P21397 whole entry): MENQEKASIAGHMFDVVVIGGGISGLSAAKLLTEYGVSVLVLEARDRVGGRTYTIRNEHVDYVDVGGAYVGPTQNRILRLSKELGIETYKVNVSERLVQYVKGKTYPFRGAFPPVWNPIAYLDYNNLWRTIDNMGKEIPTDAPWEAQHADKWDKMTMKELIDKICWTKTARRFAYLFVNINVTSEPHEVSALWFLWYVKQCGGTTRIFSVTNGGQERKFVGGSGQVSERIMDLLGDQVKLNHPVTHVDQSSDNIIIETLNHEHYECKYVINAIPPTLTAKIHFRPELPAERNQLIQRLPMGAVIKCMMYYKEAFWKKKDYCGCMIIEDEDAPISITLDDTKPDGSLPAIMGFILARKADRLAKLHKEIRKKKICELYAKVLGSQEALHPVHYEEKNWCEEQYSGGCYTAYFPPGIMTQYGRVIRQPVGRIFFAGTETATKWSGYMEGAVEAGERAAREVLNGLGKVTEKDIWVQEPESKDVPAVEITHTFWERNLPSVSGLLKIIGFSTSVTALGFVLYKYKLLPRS

Rattus norvegicus [24] = test: Effective dose required for sedation in Wistar rats evaluated by loss of righting reflex by oral administration; assay type: functional
In short: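 Sedation in Wistar rats scored as loss of righting reflex (ability to stay upright) after oral dosing. ED50 reported in mg/kg po.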

Mus musculus [25] = species: Mus musculus; test: Effective dose required to produce analgesic activity was measured by mouse hot plate assay; assay type: functional
[26] = Effective dose required to produce analgesic activity in the trypsin hyperalgesia assay by oral administration; assay type: functional; in short: as §4
Rattus norvegicus [27] = test: Percent inhibition for analgesic activity by trypsin-induced hyperalgesia assay at 20 mg/kg by oral administration in rats; ND is no data.; assay type: functional; in short: as §6
Rattus norvegicus [28] = test: Antiinflammatory activity in cells by Carrageenan pleurisy assay by oral administration at 20 mg/kg; assay type: functional; in short: as §8
Rattus norvegicus [29] = test: Antiinflammatory activity in edema by Carrageenan pleurisy assay by oral administration at 20 mg/kg; assay type: functional; in short: as §8

Structure (SMILES) | inhibition in vivo at 100 mg/kg (Mus musculus [1]) [%] | ED50 (Rattus norvegicus [2]) [mg/kg] | ED50 (Mus musculus [3]) [mg/kg] | ED50 (Rattus norvegicus [4]) [mg/kg] | Ratio (Mus musculus [5]) | ED50 (Rattus norvegicus [6]) [mg/kg] | ED50 (Mus musculus [8]) [mg/kg] | inhibition in vivo at 100 mg/kg (Mus musculus [9]) [%] | inhibition in vivo at 20 mg/kg (Rattus norvegicus [10]) [%] | inhibition in vivo at 20 mg/kg (Rattus norvegicus [12]) [%] | inhibition in vivo at 20 mg/kg (Rattus norvegicus [13]) [%] | other results
NC(=O)/C=C1\CCc2cc(F)c(F)cc21 | 100 | 17 | 82 | 19 | 1.3 | 13 | 64 |  |  |  |  | inhibition in vivo at 20 mg/kg (Rattus norvegicus [7]): 62%
O=C(/C=C1\CCc2ccc(F)cc21)Nc1ccccc1 |  |  |  |  |  | 8 |  | 83 |  |  |  | 
O=C(/C=C/c1cccc(F)c1)NC1CC1 [CINFLUMIDE] |  |  | 189 |  | 1.2 |  | 156 |  | < 20 | < 20 | < 20 | ED50 (Mus musculus [11]): 63 mg/kg
CNC(=O)/C=C1\CCc2cc(F)c(F)cc21 | 100 | 11 |  | 9 |  | 18 | 96 |  |  | 100 |  | 
CC(C)NC(=O)/C=C1\CCc2ccc(F)cc21 | 100 |  | > 100 | 9 |  |  | 96 |  | 45 | 83 | 71 | 
NC(=O)/C=C1\CCc2ccccc21 |  |  | 164 | 9 |  |  | 108 |  |  | 88 |  | ED50 (Mus musculus [11]): 31 mg/kg; Ratio (Mus musculus [14]): 1.5
O=C(/C=C1\CCc2ccc(F)cc21)NC1CCC1 |  |  |  |  |  |  | > 100 | 100 | 4 |  | 0 | inhibition in vivo at 20 mg/kg (Rattus norvegicus [7]): 17%
NC(=O)/C=C1\CCc2ccc(Cl)cc21 |  | 33 | 221 |  | 2 | 27 | 98 |  |  |  |  | ED50 (Mus musculus [11]): 40 mg/kg
NC(=O)/C=C1\CCc2cc(Cl)ccc21 |  |  |  | 30 |  |  |  | 0 | 30 | 42 | 29 | 
C/C(=C\C(=O)NC1CC1)c1cccc(F)c1 |  |  | 71 |  | 0.6 |  | 122 |  |  |  |  | ED50 (Mus musculus [11]): 46 mg/kg
NC(=O)/C=C1\CCc2c(F)cccc21 |  |  |  | 13 |  |  | > 100 | 63 | 40 | 68 | 34 | 
NC(=O)/C=C1\CCc2c(F)cc(F)cc21 | 100 | 15 | 138 | 4 |  |  | 69 | 67 |  |  |  | ED50 (Mus musculus [15]): No loss of righting reflex; ED50 (Rattus norvegicus [16]): 18 mg/kg; ED50 (Rattus norvegicus [17]): 22 mg/kg; ED50 [18]: 20 mg/kg; ED50 [19]: 21 mg/kg; ED50 (Rattus norvegicus [20]): 64 mg/kg; ED50 (Rattus norvegicus [21]): 19 mg/kg; IC50 [22]: 0.2 µM; IC50 [23]: 11 µM; ED50 (Rattus norvegicus [24]): 200 mg/kg; inhibition in vivo at 20 mg/kg (Rattus norvegicus [7]): 100%; ED50 (Mus musculus [25]): 30 mg/kg
COc1ccc2c3c1O[C@H]1[C@@H](O)C=C[C@H]4[C@@H](C2)N(C)CC[C@@]341 [CODEINE] |  |  |  |  |  |  |  |  |  |  |  | ED50 [26]: 33 mg/kg; ED50 [18]: 27 mg/kg; ED50 [19]: 25 mg/kg
Cc1ccc2c(c1)/C(=C/C(N)=O)CC2 | 33 |  |  |  |  |  |  |  |  |  |  | inhibition in vivo at 20 mg/kg (Rattus norvegicus [27]): 14%
Cc1cccc2c1CC/C2=C\C(N)=O |  |  |  |  |  |  | > 100 |  | 15 | 25 | 13 | Inhibition (Mus musculus [11]): 100%
O=C(/C=C1\CCc2c(F)cccc21)NC1CC1 | 100 |  |  |  |  |  | 126 |  |  |  |  | inhibition in vivo at 20 mg/kg (Rattus norvegicus [28]): 29%; inhibition in vivo at 20 mg/kg (Rattus norvegicus [29]): 18%
O=C(/C=C1\CCc2ccc(F)cc21)NCc1ccccc1 |  | 8 |  |  |  | 16 |  | 17 |  |  |  | inhibition in vivo at 20 mg/kg (Rattus norvegicus [7]): 8%
O=C(/C=C1\CCc2ccc(F)cc21)NC1CCCC1 |  | 11 |  |  |  | 14 |  | 0 |  |  |  | inhibition in vivo at 20 mg/kg (Rattus norvegicus [7]): 6%
NC(=O)/C=C1/CCc2ccccc21 |  |  |  |  |  |  |  |  |  |  |  | ED50 (Mus musculus [11]): 44 mg/kg
NC(=O)/C=C1\CCc2ccc(F)cc21 |  | 20 | 90 | 16 | 1.6 | 21 | 56 |  |  | 14 |  | ED50 (Mus musculus [11]): 22 mg/kg; inhibition in vivo at 20 mg/kg (Rattus norvegicus [7]): 60%
NC(=O)/C=C1\CCc2cc(F)cc(F)c21 |  |  | 81 | 10 | 1.8 |  | 44 | 100 | 54 | 93 | 55 | 
CNC(=O)/C=C1\CCc2c(F)cc(F)cc21 | 100 |  |  | 13 |  |  | 45 |  |  |  |  | inhibition in vivo at 20 mg/kg (Rattus norvegicus [7]): 65%
O=C(/C=C1\CCc2ccccc21)NC1CC1 |  |  | 235 |  | 1.6 |  | 150 |  |  |  |  | ED50 (Mus musculus [11]): 71 mg/kg
CN(C)C(=O)/C=C1\CCc2ccc(F)cc21 | 100 | 12 |  | 5 |  | 16 | > 100 |  |  | 88 |  | 
NC(=O)/C=C1\CCc2c(F)ccc(F)c21 | 100 |  | 89 | 8 | 1.6 |  | 56 |  | 67 | 83 | 67 | 
CNC(=O)/C=C1\CCc2ccc(F)cc21 |  |  |  | 25 |  |  |  | 50 | 45 | 58 | 38 | 
